Laboratory results published in ChEMBL document CHEMBL3098012, “A novel tamoxifen derivative, ridaifen-F, is a nonpeptidic small-molecule proteasome inhibitor” (Eur J Med Chem, 2014).
pIC50, pKi: −log10 of the molar value. Active and inactive are the calls of the source. No cut-off for these calls is given here. Peptide text beside a SMILES is read from it. * marks the point of attachment. Cbz = O=C(OCc1ccccc1)*

Columns and labels:
[1] = Cytotoxicity against ER-negative HEK293 cells after 48 hrs by MTT assay; type: cell-based; conditions: human
Method in brief: (§1)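 HEK293 (DMEM) or HL-60 (IMDM) cells, each with 10% FBS plus penicillin/streptomycin, seeded 5×10^3 cells/well in duplicate. Exposed 48 h to compound at […]. MTT reduction read as 560/750 nm absorbance ratio after HCl/2-propanol extraction. CyT50 from inhibition curve; means of triplicate.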

HL-60 = assay: Cytotoxicity against […] human HL60 cells after 48 hrs by MTT assay; type: functional; conditions: HL-60, 48 h; method in brief: as §1
[2] = target: T1, Proteasome Macropain subunit MB1 (Homo sapiens, UniProt P28074); assay: Inhibition of chymotrypsin-like activity of human 20S proteasome beta 5 subunit assessed as hydrolysis of succinyl-LLVY-AMC fluorogenic substrate measured for 1 hr by fluorometric analysis
T1 sequence (P28074 whole entry): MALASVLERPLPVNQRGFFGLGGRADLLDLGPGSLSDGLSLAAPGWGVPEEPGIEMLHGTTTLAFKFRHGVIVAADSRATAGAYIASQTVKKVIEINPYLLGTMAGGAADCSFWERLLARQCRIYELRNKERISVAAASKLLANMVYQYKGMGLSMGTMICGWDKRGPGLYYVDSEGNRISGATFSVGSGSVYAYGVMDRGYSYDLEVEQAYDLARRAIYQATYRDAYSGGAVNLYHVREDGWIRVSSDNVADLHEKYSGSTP
Method in brief: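 Purified human 20S proteasome (0.1 µg) incubated at 37 °C with 50 µM succinyl-LLVY-AMC (CT-L) or 20 µM Z-LLE-AMC (PGPH) and compound at 0.01–10 µM in 25 mM HEPES, 0.5 mM EDTA, 0.03% SDS. IC50 taken from inhibition curve; means of three experiments.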

HeLa [3] = assay: Induction of apoptosis in human HeLa cells assessed as PARP cleavage at 1 to 60 uM after 24 hrs by Western blotting analysis; type: functional, cell-based
Method in brief: (§2)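 HeLa cells seeded 4×10^5 cells/well, incubated 24 h with varying compound concentrations; PARP cleavage detected in lysates by Western blotting.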

[4] = target: Proteasome Macropain subunit (Homo sapiens) (UniProt P49721); assay: Inhibition of biotin-labeled belactosin A binding to human 20S proteasome beta 2 subunit at 1 to 100 uM preincubated for 1 hr followed by biotin-labeled belactosin A treatment measured after 1 hr by Western blotting analysis
Sequence of Proteasome Macropain subunit (Homo sapiens) (P49721 whole entry): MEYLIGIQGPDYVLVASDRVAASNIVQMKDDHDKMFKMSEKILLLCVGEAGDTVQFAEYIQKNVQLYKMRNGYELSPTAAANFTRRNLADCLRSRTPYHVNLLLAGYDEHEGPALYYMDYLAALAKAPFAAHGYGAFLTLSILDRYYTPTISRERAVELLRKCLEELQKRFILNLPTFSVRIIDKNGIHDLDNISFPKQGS
Method in brief: (§3)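 Purified human 20S proteasomes preincubated with varying inhibitor concentrations 1 h at 37 °C, then biotin-belactosin A added at 1 μM for a further 1 h. Proteins separated by SDS-PAGE, blotted to PVDF, blocked with 5% skim milk; biotin-labeled subunits detected with streptavidin-HRP and ECL. MG132 used as control.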

[5] = target: T2, Proteasome component C5 (Homo sapiens) (UniProt P20618); assay: Inhibition of biotin-labeled belactosin A binding to human 20S proteasome beta 1 subunit at 1 to 100 uM preincubated for 1 hr followed by biotin-labeled belactosin A treatment measured after 1 hr by Western blotting analysis; method in brief: as §3
T2 sequence (whole entry): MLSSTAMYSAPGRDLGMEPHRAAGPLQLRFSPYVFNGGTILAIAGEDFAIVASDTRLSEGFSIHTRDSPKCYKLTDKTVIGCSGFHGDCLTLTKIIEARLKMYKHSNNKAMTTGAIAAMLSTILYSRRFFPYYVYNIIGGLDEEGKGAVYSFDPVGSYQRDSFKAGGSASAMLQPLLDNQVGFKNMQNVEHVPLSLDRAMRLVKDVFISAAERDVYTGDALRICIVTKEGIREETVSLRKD

[6] = target: T2, Proteasome component C5 (Homo sapiens); assay: Inhibition of biotin-labeled belactosin A binding to human 20S proteasome beta 1 subunit at 10 uM preincubated for 1 hr followed by biotin-labeled belactosin A treatment measured after 1 hr by Western blotting analysis
Method in brief: (§4)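 Purified human 20S proteasome preincubated 1 h at 37 °C with varying compound levels, then biotin-belactosin A added to 1 µM for a further 1 h. Proteins separated by SDS-PAGE, blotted to PVDF, milk-blocked; biotin-labelled subunits detected with streptavidin-HRP and ECL.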

[7] = target: T3, Proteasome Macropain subunit MB1 (Homo sapiens) (UniProt P28074); assay: Inhibition of biotin-labeled belactosin A binding to human 20S proteasome beta 5 subunit at 1 to 100 uM preincubated for 1 hr followed by biotin-labeled belactosin A treatment measured after 1 hr by Western blotting analysis; method in brief: as §4
T3 sequence (whole entry): T1 sequence (P28074 whole entry)

HeLa [8] = assay: Induction of apoptosis in human HeLa cells assessed as PARP cleavage after 24 hrs by Western blotting analysis; type: functional, cell-based; method in brief: as §2
HeLa [9] = assay: Inhibition of proteasome in human HeLa cells assessed as accumulation of ubiquitinated proteins at 60 uM after 24 hrs by Western blotting analysis; type: cell-based
Method in brief: (§5)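 HeLa cells, 4×10^5 cells/well, treated 24 h with compound; vehicle control 0.25% DMSO. Lysed in Tris–HCl/2% SDS/glycerol buffer with protease and phosphatase inhibitors; 30 µg protein run on SDS-PAGE, PVDF blot probed with anti-ubiquitin (1:200), actin as loading reference, HRP secondary, ECL detection.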

[10] = target: T2, Proteasome component C5 (Homo sapiens); assay: Inhibition of biotin-labeled belactosin A binding to human 20S proteasome beta 1 subunit preincubated for 1 hr followed by biotin-labeled belactosin A treatment measured after 1 hr by Western blotting analysis; method in brief: as §4
[11] = target: T3, Proteasome Macropain subunit MB1 (Homo sapiens); assay: Inhibition of biotin-labeled belactosin A binding to human 20S proteasome beta 5 subunit at 100 uM preincubated for 1 hr followed by biotin-labeled belactosin A treatment measured after 1 hr by Western blotting analysis; method in brief: as §4
Homo sapiens [12] = species: Homo sapiens; assay: Inhibition of calpain (unknown origin) at >10 uM
Homo sapiens [13] = species: Homo sapiens; assay: Inhibition of cathepsin (unknown origin) at >10 uM
[14] = target: T1, Proteasome Macropain subunit MB1; assay: Noncompetitive inhibition of chymotrypsin-like activity of human 20S proteasome beta 5 subunit assessed as hydrolysis of succinyl-LLVY-AMC fluorogenic substrate Lineweaver-Burk plot analysis
[15] = target: T2, Proteasome component C5 (Homo sapiens); conditions: 10 to 20 uM
[16] = target: T3, Proteasome Macropain subunit MB1 (Homo sapiens); conditions: 10 to 20 uM
HeLa [17] = assay: Cell cycle arrest in human HeLa cells assessed as accumulation at sub G1 phase at 10 uM after 24 hrs by propidium iodide staining-based flow cytometric analysis (reference value: 2.2%); type: functional
HeLa [18] = assay: Inhibition of proteasome in human HeLa cells assessed as accumulation of ubiquitinated proteins at 10 uM after 24 hrs by Western blotting analysis; type: cell-based; method in brief: as §5
[19] = target: Proteasome Macropain subunit (Homo sapiens) (UniProt P49721); conditions: 10 to 20 uM
[20] = target: T3, Proteasome Macropain subunit MB1 (Homo sapiens); assay: Inhibition of chymotrypsin-like activity of human 20S proteasome beta 5 subunit assessed as hydrolysis of succinyl-LLVY-AMC fluorogenic substrate at 10 uM measured for 1 hr by fluorometric analysis relative to control; design: scale not given: the % may be the effect or the level left
[21] = target: Proteasome Macropain subunit (Homo sapiens) (UniProt P49721); assay: Inhibition of trypsin-like activity of human 20S proteasome beta 2 subunit assessed as hydrolysis of Boc-LRR-AMC fluorogenic substrate at 10 uM measured for 1 hr by fluorometric analysis relative to control; design: scale not given: the % may be the effect or the level left
[22] = target: T2, Proteasome component C5 (Homo sapiens); assay: Inhibition of PGPH-like activity of human 20S proteasome beta 1 subunit assessed as hydrolysis of Z-LLE-AMC fluorogenic substrate at 10 uM measured for 1 hr by fluorometric analysis relative to control; design: scale not given: the % may be the effect or the level left

pIC50 [2] | SMILES | CC50 at 48 h [1] [µM] | CC50 (HL-60) [µM] | further results
5.78 | O=C(c1ccc(OCCN2CCCCCC2)cc1)c1ccc(OCCN2CCCCCC2)cc1 | 13.9 | > 30 | 
< 5.00 | c1ccc(Cc2ccc(OCCN3CCCCCC3)cc2)cc1 | 27 | > 30 | Activity (HeLa [3]): inactive; inhibition [4]: Active; inhibition [5]: Active
6.17 | c1cc(OCCN2CCCCCC2)ccc1Cc1ccc(OCCN2CCCCCC2)cc1 | 10.9 | 14.5 | inhibition [6]: Active; inhibition [7]: Active; Activity (HeLa [8]): Dose-dependent effect; inhibition (HeLa [9]): Active; inhibition [10]: Dose-dependent effect; inhibition [11]: Active
6.12 | CC(C)(c1ccc(OCCN2CCCCCC2)cc1)c1ccc(OCCN2CCCCCC2)cc1 | 7.61 | 17.6 | 
5.78 | CC(O)(c1ccc(OCCN2CCCCCC2)cc1)c1ccc(OCCN2CCCCCC2)cc1 | 22.7 | 7.06 | 
5.78 | CC(C)=C(c1ccc(OCCN2CCCCCC2)cc1)c1ccc(OCCN2CCCCCC2)cc1 | 11.1 | 10.7 | 
5.18 | CCC(=C(c1ccc(OCCN2CCCC2)cc1)c1ccc(OCCN2CCCC2)cc1)c1ccccc1 |  |  | inhibition (Homo sapiens [12]): inactive; inhibition (Homo sapiens [13]): inactive
< 5.00 | CCC(=C(c1ccc(OCCN2CCCCC2)cc1)c1ccc(OCCN2CCCCC2)cc1)c1ccccc1 |  |  | inhibition (Homo sapiens [12]): inactive; inhibition (Homo sapiens [13]): inactive
5.98 | C=C(c1ccc(OCCN2CCCCCC2)cc1)c1ccc(OCCN2CCCCCC2)cc1 | 9.8 | 10.7 | 
5.14 | CCC(=C(c1ccc(OCCN2CCOCC2)cc1)c1ccc(OCCN2CCOCC2)cc1)c1ccccc1 |  |  | inhibition (Homo sapiens [12]): inactive; inhibition (Homo sapiens [13]): inactive
5.93 | c1ccc(C(=C(c2ccc(OCCN3CCCCCC3)cc2)c2ccc(OCCN3CCCCCC3)cc2)c2ccccc2)cc1 | 23.2 | > 30 | pKi [14]: 5.96
< 5.00 | CCCCCC(CCCCC)=C(c1ccc(OCCN2CCCCCC2)cc1)c1ccc(OCCN2CCCCCC2)cc1 | 14.5 | > 30 | 
5.84 | CCC=C(c1ccc(OCCN2CCCCCC2)cc1)c1ccc(OCCN2CCCCCC2)cc1 | 26.7 | 22.6 | 
< 5.00 | CCCCCCC(CCCCCC)=C(c1ccc(OCCN2CCCCCC2)cc1)c1ccc(OCCN2CCCCCC2)cc1 | > 30 | > 30 | 
< 5.00 | CCC(=C(c1ccc(OCCN(CC)CC)cc1)c1ccc(OCCN(CC)CC)cc1)c1ccccc1 |  |  | inhibition (Homo sapiens [12]): inactive; inhibition (Homo sapiens [13]): inactive
5.66 | c1cc(C(=C2CCCCC2)c2ccc(OCCN3CCCCCC3)cc2)ccc1OCCN1CCCCCC1 | 12.5 | 11.7 | 

pIC50 [2] | SMILES | CC50 at 48 h [1] [µM] | CC50 (HL-60) [µM] | further results
 | CC(C)C[C@@H](C=O)NC(=O)[C@H](CC(C)C)NC(=O)[C@H](CC(C)C)NC(=O)OCc1ccccc1 [MG-132] (Cbz-Leu-Leu-Leu-aldehyde) |  |  | inhibition [15]: Active; inhibition [16]: Active; Activity (HeLa [17]): 5.6%; inhibition (HeLa [18]): Active; inhibition [19]: Active
5.57 | c1cc(C(=C2CCCC2)c2ccc(OCCN3CCCCCC3)cc2)ccc1OCCN1CCCCCC1 | 26.2 | 20.1 | 
5.47 | CCCC(CCC)=C(c1ccc(OCCN2CCCCCC2)cc1)c1ccc(OCCN2CCCCCC2)cc1 | > 30 | > 30 | 
5.47 | CCC(=C(c1ccc(OCCN(C)C)cc1)c1ccc(OCCN(C)C)cc1)c1ccccc1 |  |  | inhibition (Homo sapiens [12]): inactive; inhibition (Homo sapiens [13]): inactive
< 5.00 | CCC(=C(c1ccc(OCCCN2CCCC2)cc1)c1ccc(OCCCN2CCCC2)cc1)c1ccccc1 |  |  | inhibition (Homo sapiens [12]): inactive; inhibition (Homo sapiens [13]): inactive
< 5.00 | CCCCC(CCCC)=C(c1ccc(OCCN2CCCCCC2)cc1)c1ccc(OCCN2CCCCCC2)cc1 | > 30 | 25.3 | 
6.05 | CC(=C(c1ccc(OCCN2CCCCCC2)cc1)c1ccc(OCCN2CCCCCC2)cc1)c1ccccc1 | 18.9 | 6.87 | 
6.10 | CC(c1ccc(OCCN2CCCCCC2)cc1)c1ccc(OCCN2CCCCCC2)cc1 | 8.12 | 21.4 | 
< 5.00 | CCC(=C(c1ccc(OCCCN(C)C)cc1)c1ccc(OCCCN(C)C)cc1)c1ccccc1 |  |  | inhibition (Homo sapiens [12]): inactive; inhibition (Homo sapiens [13]): inactive
< 5.00 | c1ccc(C(=C(c2ccc(OCCN3CCCCCC3)cc2)c2ccc(OCCN3CCCCCC3)cc2)C2CCCCC2)cc1 | > 30 | > 30 | 
5.80 | CCC(CC)=C(c1ccc(OCCN2CCCCCC2)cc1)c1ccc(OCCN2CCCCCC2)cc1 | 6.02 | 8.87 | 
 | CC/C(=C(\c1ccccc1)c1ccc(OCCN(C)C)cc1)c1ccccc1 |  |  | Activity [20]: 145%; Activity [21]: 112%; Activity [22]: 85%
5.86 | CCCC(=C(c1ccc(OCCN2CCCCCC2)cc1)c1ccc(OCCN2CCCCCC2)cc1)c1ccccc1 | 26.8 | 4.3 | 
5.71 | c1cc(C2(c3ccc(OCCN4CCCCCC4)cc3)CCCCC2)ccc1OCCN1CCCCCC1 | 17.5 | > 30 | 
6.24 | C(=C(c1ccc(OCCN2CCCCCC2)cc1)c1ccc(OCCN2CCCCCC2)cc1)c1ccccc1 | 6.06 | 9.73 | pKi [14]: 6.06
